MBD2 DNA inh = MBD2-methylated oligo binding inhibition. Q9UBB5. TR-FRET, MBD2 binding to methylated oligonucleotide. inhibition, % at 4.4 µM. 370,000 compounds, 0.31% hits; in the data active = inhibition above about 13%
LEDGF integ inh = blocks HIV-1 LEDGF/p75-dependent DNA integration; TR-FRET IN-LEDGF/p75 DNA integration, Eu/Cy5; inhibition, % at 3.7 µM; 370,000 compounds, 0.64% hits;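 active = inhibition above the screen-wide mean plus 3 SD, cut at about 13% in these data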;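 also: signal is the Cy5 over europium emission ratio at 671 and 618 nm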
Rin1-Abl PPI inh = human Rin1-Abl interaction inhibition; TR-FRET Rin1/Abl binding, biochemical; inhibition, % at 7.35 µM; 360,000 compounds, 0.4% hits; AID 588664; in the data active = inhibition above about 5%, passing the limit was not always enough
TDP2 absorb = blocks human TDP2 phosphodiesterase activity; recombinant TDP2, T5PNP hydrolysis, p-nitrophenol absorbance 415 nm; inhibition, % at 12.8 µM; 370,000 compounds, 0.34% hits; O95551;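 active = inhibition above the mean of all tested compounds plus 3 SD, set per campaign, cut at about 25% in these data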
Target sequence (O95551 whole entry, looked up): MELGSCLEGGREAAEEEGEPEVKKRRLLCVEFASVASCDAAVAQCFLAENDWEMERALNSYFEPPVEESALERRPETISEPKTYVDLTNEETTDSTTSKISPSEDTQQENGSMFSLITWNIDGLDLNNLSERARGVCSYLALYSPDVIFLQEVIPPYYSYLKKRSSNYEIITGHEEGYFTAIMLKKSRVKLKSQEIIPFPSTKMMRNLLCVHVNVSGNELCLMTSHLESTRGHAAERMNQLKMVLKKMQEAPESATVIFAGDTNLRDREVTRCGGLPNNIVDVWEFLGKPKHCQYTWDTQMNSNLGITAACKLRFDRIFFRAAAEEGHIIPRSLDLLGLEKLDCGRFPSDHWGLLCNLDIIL
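Read-out basis: percent inhibition. System: recombinant human TDP2. Buffer or medium: Mg2+-containing Tris-HCl buffer, pH 7.5. Repeats: single replicate. Timing: reaction 2 h, 37 °C. Benchmarks: high control without enzyme, low control DMSO plus TDP2. Probe or stimulus: 5 mM T5PNP. Doses: 12.8 µM only. Measured by: epi absorbance of p-nitrophenol freed from T5PNP by hydrolysis.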
UHRF1 binding = UHRF1 methyl-DNA binding inhibition; UHRF1 binding to methylated oligo, TR-FRET; Q96T88; inhibition, % at 4.4 µM; AID 687016; 370,000 compounds, 0.75% hits;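 also: UHRF1 SRA domain binding a hemimethylated CpG hairpin DNA probe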
UHRF1 DNA bind = inhibits human UHRF1 binding to methylated oligonucleotide, MBD2 counter-screen | shares compounds with MBD2 DNA inh | TR-FRET | inhibition, % at 4.4 µM | 1,000 compounds, 25% hits;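 also: UHRF1 SRA domain binding a labeled hemimethylated CpG hairpin DNA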
MBD2 confirm = confirmation of human MBD2-DBD methylated oligonucleotide binding inhibitors; shares compounds with MBD2 DNA inh; TR-FRET MBD2-DBD binding to methylated oligonucleotide; inhibition, % at 4.4 µM; 1,000 compounds, 26% hits; AID 720531; in the data active = inhibition above about 14%
Of the large screens only hits and unclear results are named; the others gave an inactive call (follow-up assays come after a bar, where shown). Rows were chosen to be rich in hits. Some 1.9% of all compounds tested hit in one or more screens of this group. Rule as the data show it, unless noted: active = inhibition above about 21%; inactive = the rest.

O=C(NNC(=O)c1ccccc1F)c1cccc(-n2cccc2)c1	MBD2 DNA inh 24.4, UHRF1 binding 45.8 | UHRF1 DNA bind 45.8 | MBD2 confirm 33.5
O=C(Nc1ccc2cn[nH]c2c1)c1ccccc1F	none
CC1(C(=O)NS(=O)(=O)c2cccc(F)c2)CCN1C(=O)CCc1ccc(Cl)cc1Cl (configuration not stated)	none
CCN(CC)C(=O)CC[C@H]1CC[C@]2(CCCN(C(=O)c3ccno3)C2)O1	none (no result: Rin1-Abl PPI inh)
CCOC(=O)C(Cc1ccc(NC(C)=O)cc1)N1C(=O)c2ccccc2C1=O (configuration not stated)	MBD2 DNA inh 17 | UHRF1 DNA bind inactive | MBD2 confirm inactive
COC(=O)C1=C(C(C)=O)C(c2ccc(C)cc2)n2nnnc2N1 (configuration not stated)	none
CN(C)CCNC(=O)c1cccc2nc3cccc(F)c3nc12	MBD2 DNA inh 35.1, UHRF1 binding 23.1 | UHRF1 DNA bind 34.6 | MBD2 confirm 37.4
Cc1c[n+]([O-])n(-c2ccc(C(=O)O)cc2)n1	MBD2 DNA inh 15.2 | UHRF1 DNA bind inactive | MBD2 confirm inactive
CCn1cc(/C=C(\NC(=O)c2ccccc2OC)C(=O)NCCN2CCOCC2)c2ccccc21	MBD2 DNA inh 16 | UHRF1 DNA bind inactive | MBD2 confirm inactive
O=C(Cc1ccc(NC2=NC3CS(=O)(=O)CC3S2)cc1)NCc1ccccc1 (configuration not stated)	none
O=C(N=C1SC2CS(=O)(=O)CC2N1CCc1ccccc1)C1CCCCC1 (configuration not stated)	MBD2 DNA inh 86.3 | UHRF1 DNA bind inactive | MBD2 confirm inactive
CCNC(=O)C1(C)CCN(Cc2ccc(OC(F)(F)F)cc2)C1 (configuration not stated)	MBD2 DNA inh 29.1 | UHRF1 DNA bind inactive | MBD2 confirm inactive
Cc1ccc(S(=O)(=O)N2CCOCC2)cc1NC(=O)CSc1nc2ccccc2c(=O)n1Cc1ccccc1	none
COc1cccc(N(C)C(=O)[C@@H](C2CC2)[C@@H](O)c2ccc3ccccc3c2)c1	none (no result: Rin1-Abl PPI inh)
Cc1ccc(O)c(CNc2cccc3cccnc23)c1	none
CC(=O)NN1C(=O)/C(=C\c2ccc(Br)o2)SC1=S	none
CC(C)(Oc1ccc(F)cc1)C(=O)OCC(=O)c1ccc(S(C)(=O)=O)cc1	MBD2 DNA inh 36 | UHRF1 DNA bind inactive | MBD2 confirm inactive
CCOC(=O)c1c[nH]c(=S)n(-c2ccccc2)c1=O	MBD2 DNA inh 37.1 | UHRF1 DNA bind inactive | MBD2 confirm inactive
CCn1nc(C(=O)NNC(=O)c2ccccc2)c2ccccc2c1=O	MBD2 DNA inh 24.3 | UHRF1 DNA bind inactive | MBD2 confirm inactive
CCCCCNC(=O)N[C@H](C(=O)O)C(C)C	MBD2 DNA inh 16.1 | UHRF1 DNA bind inactive | MBD2 confirm inactive
Cc1cc(/C=N/NC(N)=S)c(C)n1-c1ccc(Br)cc1	none
CC1(C(=O)NS(=O)(=O)c2ccc(F)cc2F)CCN1C(=O)CCc1ccc(Cl)cc1Cl (configuration not stated)	MBD2 DNA inh 26.4 | UHRF1 DNA bind inactive | MBD2 confirm inactive
COc1ccc(OC)c2nc3c(C(=O)NCCN(C)C)cccc3nc12	MBD2 DNA inh 52.9, UHRF1 binding 56.5 | UHRF1 DNA bind 70.6 | MBD2 confirm 63.0
COc1ccc(C(=O)N(CN2CCCC2=O)c2ccc(C)cc2)cc1	none
COc1ccc(N(C)S(=O)(=O)c2cccc(C(=O)OCC(=O)N(C)c3ccccc3)c2)cc1	MBD2 DNA inh 16 | UHRF1 DNA bind inactive | MBD2 confirm inactive
CCCCOCCCNC(=O)N[C@H](C(=O)OC)C(C)C	none
O=C(O)/C(=C/c1ccco1)NC(=O)c1ccc(Br)o1	none
CCCNC(=O)N(C)C[C@@H]1Oc2cc(C#C[C@H](C)O)ccc2S(=O)(=O)N([C@H](C)CO)C[C@H]1C	none
O=C(Cn1cnc2scc(-c3cccc([N+](=O)[O-])c3)c2c1=O)NCc1ccco1	MBD2 DNA inh 23.8 | UHRF1 DNA bind 23.3 | MBD2 confirm 17.1
COc1cc(NC(=O)c2cnn3c(C)cc(C)nc23)cc(OC)c1OC	none (no result: Rin1-Abl PPI inh)
Cc1cccc(C)c1NC(=O)C1c2cccc[n+]2CC(=O)N1Cc1cccs1 (configuration not stated)	MBD2 DNA inh 46.4 | UHRF1 DNA bind inactive | MBD2 confirm inactive
CC(C)Cn1cnc2c1c(=O)[nH]c(=O)n2Cc1ccccc1	none
CC(C)NC(=O)C1(C)CSCC(=O)N1CCOc1ccccc1 (configuration not stated)	none (no result: Rin1-Abl PPI inh)
Cc1ccc(/C=C2\SC(=S)N(C3CCS(=O)(=O)C3)C2=O)cc1 (configuration not stated)	none
COC(=O)c1cc(-c2cccc([N+](=O)[O-])c2)c2c(=O)[nH]c(=O)n(C)c2n1	MBD2 DNA inh 14, UHRF1 binding 23 | UHRF1 DNA bind inactive | MBD2 confirm inactive
Cc1onc(-c2ccccc2)c1C(=O)OCC(=O)c1ccccc1	none
COc1ccc(C2C(C(=O)Nc3c(C)cccc3C)CCC(=O)N2c2ccc(OC)cc2)cc1 (configuration not stated)	none (no result: Rin1-Abl PPI inh)
NS(=O)(=O)c1cccc(NC(=O)COc2ncnc3c2cnn3-c2ccccc2)c1	none
O=C(Nc1ccc(C(=O)N2CCCC2)cc1)C1CCCC1	none
N=c1oc2cc(O)ccc2cc1C(=O)Nc1ccc(Cl)cc1	MBD2 DNA inh 14 | UHRF1 DNA bind inactive | MBD2 confirm inactive
CC(C)C[C@H](NC(C)(C)C(=O)NC1CCCCC1)C(=O)NCC(c1ccccc1)c1ccccc1	MBD2 DNA inh 21 (no result: Rin1-Abl PPI inh) | UHRF1 DNA bind inactive | MBD2 confirm inactive
COc1cc(C2C(C#N)=C(N)Oc3n[nH]c(-c4ccncc4)c32)cc(OC)c1OC (configuration not stated)	none
CC(=O)c1ccccc1NC(=O)COC(=O)C1CCCN1S(=O)(=O)c1ccccc1F (configuration not stated)	MBD2 DNA inh 15 | UHRF1 DNA bind inactive | MBD2 confirm inactive
CC(=O)Nc1ccc(S(=O)(=O)NC2(C(F)(F)F)NC(=O)N(CC(C)C)C2=O)cc1 (configuration not stated)	none
COc1ccc(C=O)c(OCc2cn(CC(=O)c3ccc(O)cc3)nn2)c1	MBD2 DNA inh 13.8, UHRF1 binding 23.5 | UHRF1 DNA bind inactive | MBD2 confirm inactive
Brc1ccc(CSc2nccn2-c2ccccc2)cc1	none
COc1ccccc1NC(=O)Nc1ccc(CC#N)cc1	MBD2 DNA inh 60.4 | UHRF1 DNA bind inactive | MBD2 confirm inactive
COCCCNC(=O)c1cc2c(=O)n3cccc(C)c3nc2n(C(C)C)c1=N	MBD2 DNA inh 13.6, UHRF1 binding 21.6 | UHRF1 DNA bind inactive | MBD2 confirm inactive
Cc1cccc(-c2cccc3c4c([nH]c23)[C@@H]2C[C@H](N(C)C(=O)Nc3ccccc3)[C@H]([C@H](C)O)C(=O)N2CC4)c1	none (no result: Rin1-Abl PPI inh)

High-throughput results deposited in PubChem BioAssay by The Scripps Research Institute Molecular Screening Center.
